Source: ChEMBL document CHEMBL1151765, “Rational design of substituted diarylureas: a scaffold for binding to G-quadruplex motifs” (J Med Chem, 2008)
Active and inactive are the calls of the source. The rule behind the calls is not given here.

How the values were obtained:
MCF7 [1] = test: Cytotoxicity against human MCF7 cells assessed as population doubling at 3.50 uM after 1 week […] relative to control; assay type: functional
Summary of the method: (§1)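 MCF7 cells (1×10^5) treated with sub-cytotoxic ligand concentrations for 1 week, biweekly dosing. Cells counted by haemocytometer; population doublings n = (log Pn – log P0)/log2. Values normalized to vehicle control (100%) ± sd, two independent concentrations per ligand.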

A549 [2] = test: Selectivity ratio of IC50 for human A549 cells to IC50 for human WI38 cells
A549 [3] = test: Cytotoxicity against human A549 cells after 96 hrs by SRB assay; assay type: functional, cell-based; details: A549, 96 h
[4] = Stabilization of d[(TA)2GC(TA)2T6(TA)2]GC(TA)2 sequence of duplex DNA assessed as change in melting temperature at 1 uM by FRET assay
Summary of the method: (§2)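 Dual-labelled FAM/TAMRA oligos at 400nM in 60mM KCl potassium cacodylate buffer, pH 7.4, heated to 85 °C for 10 min, then cooled. Ligand added to 1µM; buffer alone as negative control. Excitation 450–495nm, emission read at 515–545nm every 0.5 °C from 30–100 °C. ΔTm is ligand Tm minus control Tm, from four experiments ± maximum sd; c-kit1 curves fitted to sigmoids.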

[5] = Stabilization of d[AGAG3AG2GCGCTG3AG2AG3GCT] sequence of c-kit1 G-quadruplex DNA assessed as change in melting temperature at 1 uM by FRET assay; summary of the method: as §2
[6] = Cytotoxicity against human WI38 cells after 96 hrs by SRB assay; assay type: cell-based; details: WI-38, 96 h
[7] = Stabilization of d[C3G3CG3CGCGAG3AG4AG2] sequence of c-kit2 G-quadruplex DNA assessed as change in melting temperature at 1 uM by FRET assay; summary of the method: as §2
MCF7 [8] = test: Cytotoxicity against human MCF7 cells after 96 hrs by SRB assay; assay type: functional, cell-based; details: MCF7, 96 h
MCF7 [9] = test: Cytotoxicity against human MCF7 cells assessed as cell senescence at 3.5 uM after 1 week by beta-galactosidase assay; assay type: functional
MCF7 [10] = test: Cytotoxicity against human MCF7 cells assessed as population doubling at 2 uM after 1 week […] relative to control; assay type: functional; summary of the method: as §1
[11] = Stabilization of d[G3(T2AG3)3] sequence of F21T telomeric G-quadruplex DNA assessed as change in melting temperature at 1 uM by FRET assay
Summary of the method: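 Dual-labelled oligo (5′-FAM, 3′-TAMRA) at 400nM in FRET buffer (60mM KCl, K cacodylate, pH 7.4), heated to 85 °C for 10 min, cooled to room temperature. Ligand added from DMSO dilution. Excitation 450–495nm, emission 515–545nm, read every 0.5 °C from 30–100 °C. ΔTm from four experiments: averaged ligand Tm minus averaged buffer-control Tm, ± maximum sd.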

MCF7 [12] = test: Cytotoxicity against human MCF7 cells assessed as cell senescence at 2 uM after 1 week by beta-galactosidase assay; assay type: functional
[13] = Stabilization of d[G3(T2AG3)3] sequence of F21T telomeric G-quadruplex DNA assessed as change in melting temperature at 1 uM by FRET assay relative to BRACO-19 in presence of calf thymus DNA
Summary of the method: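 F21T FRET melting with ligand at 1µM in the presence of calf thymus DNA competitor at increasing bp concentrations. Retained stabilization, from three experiments, normalized to the ligand's ΔTm with no competitor (100%) ± normalized sd.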

MCF7 [14] = test: Selectivity ratio of IC50 for human MCF7 cells to IC50 for human WI38 cells
[15] = biological target: T1, Telomerase reverse transcriptase (Homo sapiens, UniProt O14746); test: Inhibition of telomerase by TRAP-LIG assay
[16] = Selectivity ratio of equilibrium binding constant K for d[(CG3)2CGCGAG3AG4] sequence of c-kit2 G-quadruplex DNA to equilibrium binding constant K for d[CGA2T2CGTCTC2GA2T2CG] sequence of duplex DNA
[17] = Selectivity ratio of equilibrium binding constant K for d[(AG3TG4)2A] sequence of c-myc G-quadruplex DNA to equilibrium binding constant K for d[CGA2T2CGTCTC2GA2T2CG] sequence of duplex DNA
[18] = Selectivity ratio of equilibrium binding constant K for human telomeric d[AG3(T2AG3)3] sequence to equilibrium binding constant K for d[CGA2T2CGTCTC2GA2T2CG] sequence of duplex DNA
MCF7 [19] = test: Cytotoxicity against human MCF7 cells assessed as population doubling at 10 uM after 1 week […] relative to control; assay type: functional; summary of the method: as §1
Homo sapiens = organism: Homo sapiens; test: Binding affinity to biotin-labeled human telomeric d[AG3(T2AG3)3] sequence by surface plasmon resonance analysis
Summary of the method: (§3)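 Streptavidin chip with 5′-biotinylated DNA immobilized to 350-400 RU; blank reference flow cell. Run in 10mM HEPES, 100mM KCl, 3mM EDTA, P20 surfactant, pH 7.3, 25°C. Ligand 1nM to 10µM (from 20mM DMSO stock) injected at 50µl/min for 5–10 min to steady state, then 10 min buffer dissociation; glycine pH 2.0 regeneration between cycles.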

[20] = Selectivity ratio of equilibrium binding constant K for d[(AG3)2CGCTG3AG2AG3] sequence of c-kit1 G-quadruplex DNA to equilibrium binding constant K for d[CGA2T2CGTCTC2GA2T2CG] sequence of duplex DNA
MCF7 [21] = test: Cytotoxicity against human MCF7 cells assessed as population doubling at 5 uM after 1 week […] relative to control; assay type: functional; summary of the method: as §1
[22] = Binding affinity to biotin-labeled d[(CG3)2CGCGAG3AG4] sequence of c-kit2 G-quadruplex DNA by surface plasmon resonance analysis; summary of the method: as §3
[23] = Binding affinity to biotin-labeled d[(AG3TG4)2A] sequence of c-myc G-quadruplex DNA by surface plasmon resonance analysis; summary of the method: as §3
[24] = Binding affinity to biotin-labeled d[(AG3)2CGCTG3AG2AG3] sequence of c-kit1 G-quadruplex DNA by surface plasmon resonance analysis; summary of the method: as §3
[25] = Binding affinity to biotin-labeled d[CGA2T2CGTCTC2GA2T2CG] sequence of duplex DNA by surface plasmon resonance analysis; summary of the method: as §3
MCF7 [26] = test: Cytotoxicity against human MCF7 cells assessed as cell senescence at 10 uM after 1 week by beta-galactosidase assay; assay type: functional
MCF7 [27] = test: Cytotoxicity against human MCF7 cells assessed as cell senescence at 5 uM after 1 week by beta-galactosidase assay; assay type: functional
[28] = biological target: T1, Telomerase reverse transcriptase; test: Inhibition of telomerase at 50 uM by TRAP-LIG assay relative to control

T1 sequence (O14746 whole entry): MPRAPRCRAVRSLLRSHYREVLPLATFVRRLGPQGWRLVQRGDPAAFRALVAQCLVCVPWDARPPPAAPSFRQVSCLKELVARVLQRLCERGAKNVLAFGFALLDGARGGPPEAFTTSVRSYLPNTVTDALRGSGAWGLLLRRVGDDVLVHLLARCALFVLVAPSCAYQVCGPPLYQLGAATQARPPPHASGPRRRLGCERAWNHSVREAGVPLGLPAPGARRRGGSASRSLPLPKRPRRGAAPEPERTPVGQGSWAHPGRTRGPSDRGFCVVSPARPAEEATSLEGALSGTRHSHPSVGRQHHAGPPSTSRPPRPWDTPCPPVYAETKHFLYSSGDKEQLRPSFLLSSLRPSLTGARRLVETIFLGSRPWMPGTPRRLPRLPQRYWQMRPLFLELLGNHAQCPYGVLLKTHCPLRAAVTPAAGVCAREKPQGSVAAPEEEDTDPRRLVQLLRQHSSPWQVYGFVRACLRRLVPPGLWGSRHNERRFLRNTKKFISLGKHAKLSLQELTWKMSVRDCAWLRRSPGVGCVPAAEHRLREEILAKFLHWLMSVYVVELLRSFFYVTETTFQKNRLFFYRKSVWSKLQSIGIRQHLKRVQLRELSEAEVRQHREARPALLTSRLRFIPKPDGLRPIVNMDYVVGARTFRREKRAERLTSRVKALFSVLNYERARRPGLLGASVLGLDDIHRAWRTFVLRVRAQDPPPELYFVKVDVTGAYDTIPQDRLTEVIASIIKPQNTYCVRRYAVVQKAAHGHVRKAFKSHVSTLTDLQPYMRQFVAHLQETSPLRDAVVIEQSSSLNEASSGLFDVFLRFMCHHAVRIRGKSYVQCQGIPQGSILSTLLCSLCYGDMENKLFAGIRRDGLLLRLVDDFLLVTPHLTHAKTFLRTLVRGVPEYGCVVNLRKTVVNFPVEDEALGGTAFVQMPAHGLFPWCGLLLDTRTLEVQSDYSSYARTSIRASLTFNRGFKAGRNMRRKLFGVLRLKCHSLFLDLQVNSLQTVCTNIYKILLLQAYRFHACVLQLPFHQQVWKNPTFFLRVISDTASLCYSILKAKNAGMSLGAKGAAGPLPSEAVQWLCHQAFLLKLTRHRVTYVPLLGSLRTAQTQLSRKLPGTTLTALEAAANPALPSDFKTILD

SMILES	Ratio IC50 (A549 [2])	IC50 (A549 [3])	change in melting temperature (ΔTm) [4]	change in melting temperature (ΔTm) [5]	IC50 [6]	change in melting temperature (ΔTm) [7]	IC50 (MCF7 [8])	change in melting temperature (ΔTm) [11]	Activity [13]	Ratio IC50 (MCF7 [14])	also measured
O=C(CCN1CCCCC1)Nc1ccc(NC(=O)c2cccc(NC(=O)Nc3cccc(C(=O)Nc4ccc(NC(=O)CCN5CCCCC5)cc4)c3)c2)cc1	1	> 50 µM	0.1 °C	7 °C	> 50 µM	7.1 °C	5.1 µM	5.2 °C	Active	–	Activity (MCF7 [1]): 84.3%; Activity (MCF7 [9]): 1.33%; Activity (MCF7 [10]): 89.2%; Activity (MCF7 [12]): 1.29%
O=C(CN1CCCC1)Nc1cccc(NC(=O)c2ccc(NC(=O)Nc3ccc(C(=O)Nc4cccc(NC(=O)CN5CCCC5)c4)cc3)cc2)c1	1	> 50 µM	2.5 °C	0.7 °C	> 50 µM	2 °C	> 50 µM	1.8 °C	–	1	–
O=C(CCN1CCCC1)Nc1cc(NC(=O)Nc2cc(NC(=O)CCN3CCCC3)cc(C(=O)Nc3ccccc3)c2)cc(C(=O)Nc2ccccc2)c1	0.4	41.5 µM	–	4.9 °C	16.2 µM	12.9 °C	32.4 µM	13.3 °C	Active	0.5	–
O=C(CCCN1CCCC1)Nc1cccc(NC(=O)c2ccc(NC(=O)Nc3ccc(C(=O)Nc4cccc(NC(=O)CCCN5CCCC5)c4)cc3)cc2)c1	1.3	19.4 µM	5.5 °C	–	> 25 µM	6.5 °C	19.5 µM	3.3 °C	–	1.3	–
C[n+]1ccc(-c2c3nc(c(-c4cc[n+](C)cc4)c4ccc([nH]4)c(-c4cc[n+](C)cc4)c4nc(c(-c5cc[n+](C)cc5)c5ccc2[nH]5)C=C4)C=C3)cc1 [TMPYP4 CHLORIDE]	–	–	–	–	–	–	–	–	–	–	EC50 [15]: 8.9 µM
O=C(CCN1CCOCC1)Nc1ccc(NC(=O)c2cccc(NC(=O)Nc3cccc(C(=O)Nc4ccc(NC(=O)CCN5CCOCC5)cc4)c3)c2)cc1	–	> 50 µM	0.2 °C	–	> 50 µM	1.3 °C	40.6 µM	1 °C	–	–	–
O=C(CN1CCCC1)Nc1ccc(NC(=O)c2cccc(NC(=O)Nc3cccc(C(=O)Nc4ccc(NC(=O)CN5CCCC5)cc4)c3)c2)cc1	0.3	> 50 µM	–	3.6 °C	16.4 µM	11.3 °C	14.4 µM	7.9 °C	Active	–	Selectivity ratio [16]: > 400; Selectivity ratio [17]: > 400; Selectivity ratio [18]: > 400; Activity (MCF7 [19]): 73.1%; KA (Homo sapiens): 1.4 ×10⁶ /M; Selectivity ratio [20]: > 400; Activity (MCF7 [21]): 92.2%; KA [22]: 5.1 ×10⁶ /M; KA [23]: 14 ×10⁶ /M; KA [24]: 2.1 ×10⁶ /M; KA [25]: < 1 ×10³ /M; Activity (MCF7 [26]): 1.7%; Activity (MCF7 [27]): 1%; EC50 [15]: > 50 µM; inhibition [28]: 21%
C[n+]1ccc(-c2c3nc(c(-c4cc[n+](C)cc4)c4ccc([nH]4)c(-c4cc[n+](C)cc4)c4ccc([nH]4)c(-c4cc[n+](C)cc4)c4nc2C=C4)C=C3)cc1	–	–	–	–	–	–	–	–	–	–	Activity [28]: inactive
